Measurements from different studies.
Lines come from different studies, so protocols differ.
Target: 5'-AMP-activated protein kinase catalytic subunit alpha-2 (PRKAA2, Homo sapiens, UniProt P54646)

Compound | observed | technique | concentration | remaining binding [%]
C[C@H]1CCN(c2nccc(-c3cnn4ncccc34)n2)C1 | binding |  | 1 µM | 84
Cc1cnc(Nc2ccc(C(=O)N3CCC(N4CCCC4)CC3)cc2)nc1-c1cc2ccccc2s1 | binding | competition with immobilised ligand | 1 µM | 7
C[C@H](c1ccc(F)cc1)N(Cc1cccc(C(=O)O)c1)C(=O)c1cnc2ccccc2c1 | cell-free assay | competition with immobilised ligand | 1 µM | 100
N[C@@H]1CCN(c2nccc(-c3cnn4ncccc34)n2)C1 | binding |  | 1 µM | 98
O=C(c1ccc(Nc2ncc(Cl)c(-c3cc4ccccc4s3)n2)cc1)N1CCC(N2CCCC2)CC1 | binding | competition with immobilised ligand | 1 µM | 4
Cc1c[nH]c2nccc(Oc3c(F)cc(Nc4cc(Cl)nc(N)n4)cc3F)c12 | cell-free assay | competition with immobilised ligand | 0.1 µM | 89
CN(c1nccc(-c2cnn3ncccc23)n1)C1CC1 | binding |  | 1 µM | 100
COc1ncc2cc3ccccc3nc2c1C#N | cell-free assay | competition with immobilised ligand | 5 µM | 96
O=C(NCCCN1CCOCC1)c1ccc(Nc2nccc(-c3cc4ccccc4s3)n2)cc1 | binding | competition with immobilised ligand | 1 µM | 41
CC1=C(C#N)[C@@H](c2ccc3[nH]nc(C)c3c2)C(C#N)=C(c2ccc(Cl)cc2)N1 | cell-free assay | competition with immobilised ligand | 1 µM | 95.3
COc1cnc(Nc2cccc(S(N)(=O)=O)c2)nc1N1CCN(c2ccccc2)C(=O)C1 | binding | competition with immobilised ligand | 1 µM | 100
C=CC(=O)N1CCC(C(=O)NCC(=O)N2CCN(c3nc(-c4cnc(N)nc4C(F)F)nc(N4CCOCC4)n3)CC2)CC1 | binding | competition with immobilised ligand | 1 µM | 100
O=C(NCc1ncc(C(F)(F)F)cc1Cl)c1ccc2c(c1)C1(CCS(=O)(=O)CC1)[C@H](C1CC1)N2S(=O)(=O)c1ccc(F)cc1 | cell-free assay | competition with immobilised ligand | 1 µM | 100
CCN1CCN(Cc2ccc(C(=O)Nc3ccc(C)c(Oc4ccc5c(c4)CC(=O)N5)c3)cc2C(F)(F)F)CC1 | binding | competition with immobilised ligand | 1 µM | 100
CN(C)c1ncc(F)c(-c2cnn3ncccc23)n1 | binding |  | 1 µM | 100
O=C(NCC1CCOCC1)c1n[nH]cc1NC(=O)c1c(F)cccc1F | binding | competition with immobilised ligand | 1 µM | 100
CC1CCCN1c1nccc(-c2cnn3ncccc23)n1 (stereo not shown) | binding |  | 1 µM | 100
CNC(=O)[C@@H]1CC[C@@H](n2c(-c3ccc4cnccc4c3)nc3ccc(C(=O)NCc4cccc(C(N)=O)c4)cc32)C1 | binding | competition with immobilised ligand | 1 µM | 91
CN(C)c1nccc(-c2cnn3ncccc23)n1 | binding |  | 1 µM | 100
O=C(NS(=O)(=O)c1ccc(NCC2CCOCC2)c([N+](=O)[O-])c1)c1ccc(N2CCN(Cc3ccc(C(F)(F)F)cc3-c3ccc(Cl)cc3)CC2)cc1Oc1cnc2[nH]ccc2c1 | cell-free assay | competition with immobilised ligand | 1 µM | 100
CN(C)c1nccc(-c2cnc3ncccn23)n1 | binding |  | 1 µM | 80
CNC(=O)Nc1ccc2c(c1)CC[C@@]21OC(=O)N(CC(=O)N(Cc2ccc(F)cc2)[C@@H](C)C(F)(F)F)C1=O | cell-free assay | competition with immobilised ligand | 1 µM | 99
